Tests used:
[1] = Modulation of P-gp (unknown origin) transfected in human MDA435/LCC6MDR cells assessed as reversible of paclitaxel resistance measured as IC50 for paclitaxel at 1 uM after 5 days by CellTiter 96 Aqueous assay
[2] = Modulation of P-gp (unknown origin) transfected in human MDA435/LCC6MDR cells assessed as reversing paclitaxel resistance measured as cell survival after 5 days by MTS assay
[3] = Modulation of BCRP (unknown origin) transfected in human HEK293/R2 cells assessed as potentiation of topotecan-induced cytotoxicity measured as topotecan IC50 at 1 uM after 5 days by MTS assay
[4] = Modulation of MRP1 (unknown origin) transfected in human 2008/MRP1 cells assessed as potentiation of doxorubicin-induced cytotoxicity measured as doxorubicin IC50 at 1 uM after 5 days by MTS assay
[5] = Modulation of P-gp (unknown origin) transfected in human MDA435/LCC6MDR cells assessed as reversing doxorubicin resistance measured as cell survival after 5 days by MTS assay
[6] = Modulation of P-gp (unknown origin) transfected in human MDA435/LCC6MDR cells assessed as reversing vinblastine resistance measured as cell survival after 5 days by MTS assay
[7] = Modulation of P-gp (unknown origin) transfected in human MDA435/LCC6MDR cells assessed as reversing vincristine resistance measured as cell survival after 5 days by MTS assay
[8] = biological target: ATP-dependent translocase ABCB1 (Homo sapiens, UniProt P08183); test: Modulation of P-gp (unknown origin) transfected in human MDA435/LCC6MDR cells assessed as reversible of paclitaxel resistance measured as IC50 for paclitaxel at 10 uM after 5 days by CellTiter 96 Aqueous assay
Chain of ATP-dependent translocase ABCB1 (P08183 whole entry): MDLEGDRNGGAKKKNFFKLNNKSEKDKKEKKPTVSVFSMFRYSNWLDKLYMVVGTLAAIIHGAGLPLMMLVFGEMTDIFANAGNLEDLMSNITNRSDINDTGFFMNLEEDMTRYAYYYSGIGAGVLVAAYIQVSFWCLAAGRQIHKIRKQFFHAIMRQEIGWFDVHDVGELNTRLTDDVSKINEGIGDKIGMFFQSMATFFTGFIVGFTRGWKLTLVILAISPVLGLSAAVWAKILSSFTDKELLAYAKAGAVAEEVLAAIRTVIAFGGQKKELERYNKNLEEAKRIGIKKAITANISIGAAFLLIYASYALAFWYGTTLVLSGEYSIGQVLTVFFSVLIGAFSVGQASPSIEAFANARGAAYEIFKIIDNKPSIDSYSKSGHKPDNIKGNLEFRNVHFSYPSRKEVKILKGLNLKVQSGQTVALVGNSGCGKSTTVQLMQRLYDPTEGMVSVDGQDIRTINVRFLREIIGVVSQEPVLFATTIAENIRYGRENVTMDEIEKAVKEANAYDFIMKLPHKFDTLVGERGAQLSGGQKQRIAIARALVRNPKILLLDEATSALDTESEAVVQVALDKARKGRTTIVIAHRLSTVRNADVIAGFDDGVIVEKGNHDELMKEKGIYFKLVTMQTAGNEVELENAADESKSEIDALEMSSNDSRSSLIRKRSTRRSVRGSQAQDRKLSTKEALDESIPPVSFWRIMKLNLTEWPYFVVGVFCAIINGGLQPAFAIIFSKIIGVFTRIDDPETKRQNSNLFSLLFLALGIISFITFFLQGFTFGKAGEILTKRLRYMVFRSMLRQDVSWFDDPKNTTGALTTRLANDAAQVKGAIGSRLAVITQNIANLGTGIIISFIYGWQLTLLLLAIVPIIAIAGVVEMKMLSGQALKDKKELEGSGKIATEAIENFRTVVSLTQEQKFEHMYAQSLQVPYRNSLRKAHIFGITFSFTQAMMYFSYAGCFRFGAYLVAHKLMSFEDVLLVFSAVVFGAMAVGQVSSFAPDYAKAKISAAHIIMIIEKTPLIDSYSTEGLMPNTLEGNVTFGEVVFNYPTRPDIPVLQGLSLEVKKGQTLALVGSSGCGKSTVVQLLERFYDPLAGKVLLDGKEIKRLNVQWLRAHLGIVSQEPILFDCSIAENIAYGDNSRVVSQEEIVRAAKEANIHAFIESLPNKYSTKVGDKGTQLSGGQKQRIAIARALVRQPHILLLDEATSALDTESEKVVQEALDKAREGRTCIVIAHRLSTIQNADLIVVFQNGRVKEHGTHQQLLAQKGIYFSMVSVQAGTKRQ
How it was run: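 They were held 5 days at 37 °C and viability read by CellTiter 96 AQueous (MTS). […] RF = IC50 of PTX without modulator / IC50 with modulator.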

Row | IC50 [1] [nM] | Compound | further results
1 | 19 | COc1ccc(/C=C/C(=O)O[C@H]2Cc3c(OC)cc(OC)cc3O[C@@H]2c2cc(OC)c(OC)c(OC)c2)cc1 | 
2 | 136 | COc1cc(OC)c2c(c1)O[C@H](c1cc(OC)c(OC)c(OC)c1)[C@@H](O)C2 | 
3 | 67 | COc1ccc(C(=O)O[C@H]2Cc3c(OC)cc(OC)cc3O[C@@H]2c2cc(OC)c(OC)c(OC)c2)cc1 | 
4 | 12 | COc1cc(OC)c2c(c1)O[C@H](c1cc(OC)c(OC)c(OC)c1)[C@@H](OC(=O)c1ccc(OC)c(OC)c1)C2 | 
5 | 3.3 | COc1cc(OC)c2c(c1)O[C@H](c1cc(OC)c(OC)c(OC)c1)[C@H](OC(=O)c1ccc(F)c(NC(=O)c3cc(OC)c(OC)c(OC)c3)c1)C2 | EC50 [2]: 214 nM; IC50 [3]: 207 nM; IC50 [4]: 418 nM
6 | 14 | COc1cc(OC)c2c(c1)O[C@H](c1cc(OC)c(OC)c(OC)c1)[C@H](OC(=O)c1ccc(F)c(NC(=O)c3ccc(F)c(NC(=O)c4ccc(OC)c(OC)c4)c3)c1)C2 | 
7 | 13 | COc1cc(OC)c2c(c1)O[C@H](c1cc(OC)c(OC)c(OC)c1)[C@H](OC(=O)c1ccc(F)c(NC(=O)c3ccc(F)c(NC(=O)c4cc(OC)c(OC)c(OC)c4)c3)c1)C2 | 
8 | 44 | COc1cc(OC)c2c(c1)O[C@H](c1cc(OC)c(OC)c(OC)c1)[C@@H](OC(=O)c1cc(OC)c(OC)c(OC)c1)C2=O | 
9 | 107 | COc1cc(OC)c2c(c1)O[C@H](c1cc(OC)c(OC)c(OC)c1)[C@@H](OC(C)=O)C2=O | 
10 | 48 | COc1ccc(C(=O)O[C@H]2C(=O)c3c(OC)cc(OC)cc3O[C@@H]2c2cc(OC)c(OC)c(OC)c2)cc1 | 
11 | 37 | COc1cc(OC)c2c(c1)O[C@H](c1cc(OC)c(OC)c(OC)c1)[C@@H](OC(=O)c1ccc(OC)c(OC)c1)C2=O | 
12 |  | COc1cc(OC)c2c(c1)O[C@H](c1cc(OC)c(OC)c(OC)c1)[C@@H](OC(=O)c1ccc(F)c(NC(=O)c3ccc(OC)c(OC)c3)c1)C2 | EC50 [2]: 171 nM; IC50 [3]: 45 nM; IC50 [4]: 142 nM; EC50 [5]: 208 nM; EC50 [6]: 173 nM; EC50 [7]: 147 nM
13 |  | COc1cc(OC)c2c(c1)O[C@H](c1cc(OC)c(OC)c(OC)c1)[C@@H](OC(=O)c1ccc(F)c(NC(=O)c3cc(OC)c(OC)c(OC)c3)c1)C2 | EC50 [2]: 140 nM; IC50 [3]: 38 nM; IC50 [4]: 141 nM; EC50 [5]: 107 nM; EC50 [6]: 108 nM; EC50 [7]: 102 nM
14 | 45 | COc1cccc(C(=O)O[C@@H]2Cc3c(OC)cc(OC)cc3O[C@@H]2c2cc(OC)c(OC)c(OC)c2)c1 | 
15 | 6.6 | COc1cc(OC)c2c(c1)O[C@H](c1cc(OC)c(OC)c(OC)c1)[C@@H](OC(=O)c1ccc(F)c(NC(=O)/C=C/c3ccc(OC)c(OC)c3)c1)C2 | EC50 [2]: 280 nM
16 |  | COc1cc(OC)c2c(c1)O[C@H](c1cc(OC)c(OC)c(OC)c1)[C@@H](OC(=O)c1ccc(F)c(NC(=O)/C=C/c3cc(OC)c(OC)c(OC)c3)c1)C2 | EC50 [2]: 225 nM
17 | 36 | COc1cc(OC)c2c(c1)O[C@H](c1cc(OC)c(OC)c(OC)c1)[C@H](OC(=O)c1ccc(F)c(N(C)C)c1)C2 | 
18 | 15 | COc1cc(OC)c2c(c1)O[C@H](c1cc(OC)c(OC)c(OC)c1)[C@H](OC(=O)c1ccc(F)c(NC(C)=O)c1)C2 | 
19 | 34 | COc1ccc(CC(=O)O[C@@H]2Cc3c(OC)cc(OC)cc3O[C@@H]2c2cc(OC)c(OC)c(OC)c2)cc1 | 
20 | 32 | COc1cc(OC)c2c(c1)O[C@H](c1cc(OC)c(OC)c(OC)c1)[C@H](OC(=O)Cc1ccc(OC)c(OC)c1)C2 | 

Row | IC50 [1] [nM] | Compound | further results
21 | 113 | CCOc1cc(C(=O)O[C@@H]2Cc3c(OC)cc(OC)cc3O[C@@H]2c2cc(OC)c(OC)c(OC)c2)cc(OCC)c1OCC | 
22 | 12 | C=CCOc1cc(C(=O)O[C@@H]2Cc3c(OC)cc(OC)cc3O[C@@H]2c2cc(OC)c(OC)c(OC)c2)cc(OCC=C)c1OCC=C | 
23 | 28 | COc1cc(OC)c2c(c1)O[C@H](c1cc(OC)c(OC)c(OC)c1)[C@@H](OC(=O)c1ccc(F)c(NC(=O)/C=C/c3cc(OC)c(OC)c(OC)c3)c1)C2=O | 
24 | 97 | COc1cc(OC)c2c(c1)O[C@H](c1cc(OC)c(OC)c(OC)c1)[C@H](OC(=O)c1cccc(F)c1)C2 | 
25 | 53 | COc1cc(OC)c2c(c1)O[C@H](c1cc(OC)c(OC)c(OC)c1)[C@H](OC(=O)c1ccc(F)cc1)C2 | 
26 | 148 | COc1ccc(C(=O)O[C@@H]2Cc3c(OC)cc(OC)cc3O[C@@H]2c2cc(OC)c(OC)c(OC)c2)cc1 | 
27 | 9.4 | COc1cc(OC)c2c(c1)O[C@H](c1cc(OC)c(OC)c(OC)c1)[C@@H](OC(=O)c1ccc(F)c(NC(=O)c3ccc(OC)c(OC)c3)c1)C2=O | 
28 | 20 | COc1cc(OC)c2c(c1)O[C@H](c1cc(OC)c(OC)c(OC)c1)[C@H](OC(=O)c1ccc(OC)c(OC)c1)C2 | 
29 | 37 | COc1cc(OC)c2c(c1)O[C@H](c1cc(OC)c(OC)c(OC)c1)[C@@H](OC(=O)c1ccc(F)c(NC(=O)c3cc(OC)c(OC)c(OC)c3)c1)C2=O | 
30 | 32 | C=CCOc1cc(C(=O)O[C@H]2C(=O)c3c(OC)cc(OC)cc3O[C@@H]2c2cc(OC)c(OC)c(OC)c2)cc(OCC=C)c1OCC=C | 
31 | 41 | COc1ccc(/C=C/C(=O)O[C@H]2C(=O)c3c(OC)cc(OC)cc3O[C@@H]2c2cc(OC)c(OC)c(OC)c2)cc1 | 
32 | 176 | CC(=O)Oc1cc(OC(C)=O)c2c(c1)O[C@H](c1cc(OC(C)=O)c(OC(C)=O)c(OC(C)=O)c1)[C@H](OC(=O)c1cc(OC(C)=O)c(OC(C)=O)c(OC(C)=O)c1)C2 | 
33 | 6.2 | COc1cc(OC)c2c(c1)O[C@H](c1cc(OC)c(OC)c(OC)c1)[C@H](OC(=O)c1ccc(F)c(NC(=O)/C=C/c3cc(OC)c(OC)c(OC)c3)c1)C2 | 
34 | 3 | COc1cc(OC)c2c(c1)O[C@H](c1cc(OC)c(OC)c(OC)c1)[C@H](OC(=O)c1ccc(F)c(NC(=O)c3ccc(OC)c(OC)c3)c1)C2 | EC50 [2]: 159 nM; IC50 [3]: 176 nM; IC50 [4]: 434 nM; EC50 [5]: 139 nM; EC50 [6]: 193 nM; EC50 [7]: 181 nM
35 |  | COc1cc(OC)c2c(c1)O[C@H](c1cc(OC)c(OC)c(OC)c1)[C@H](OC(=O)/C=C/c1cc(OC)c(OC)c(OC)c1)C2 | IC50 [3]: 357 nM; IC50 [4]: 322 nM
36 | 40 | COc1ccc(CCC(=O)O[C@@H]2Cc3c(OC)cc(OC)cc3O[C@@H]2c2cc(OC)c(OC)c(OC)c2)cc1 | 
37 | 19 | COc1cc(OC)c2c(c1)O[C@H](c1cc(OC)c(OC)c(OC)c1)[C@H](OC(=O)CCc1ccc(OC)c(OC)c1)C2 | 
38 | 18 | COc1cc(OC)c2c(c1)O[C@H](c1cc(OC)c(OC)c(OC)c1)[C@H](OC(=O)CCc1cc(OC)c(OC)c(OC)c1)C2 | 
39 | 22 | COc1ccc(/C=C/C(=O)O[C@@H]2Cc3c(OC)cc(OC)cc3O[C@@H]2c2cc(OC)c(OC)c(OC)c2)cc1 | 
40 | 8.7 | COc1cc(OC)c2c(c1)O[C@H](c1cc(OC)c(OC)c(OC)c1)[C@H](OC(=O)/C=C/c1ccc(OC)c(OC)c1)C2 | EC50 [2]: 157 nM; EC50 [5]: 160 nM; EC50 [6]: 123 nM; EC50 [7]: 167 nM

Row | Compound | IC50 [1] [nM] | further results
41 | O=C(O[C@@H]1Cc2c(O)cc(O)cc2O[C@@H]1c1cc(O)c(O)c(O)c1)c1cc(O)c(O)c(O)c1 [(-)-Epigallocatechin-3-o-gallate] | 124 | IC50 [8]: 123 nM

From BindingDB's records for doi:10.1021/acs.jmedchem.5b00085 (The Hong Kong Polytechnic University, 2015)
